Test results taken from ChEMBL document CHEMBL1134229 (Bioorg Med Chem Lett, 2001).
pEC50, pKi: −log10 of the molar value.

Tests used:
[1] = biological target: T1, Somatostatin receptor type 4 (Homo sapiens, UniProt P31391); experiment: Inhibitory constant on human somatostatin receptor 4
Method in brief: (§1)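 Competition binding against [¹²⁵I-Tyr¹¹]SRIF-14 on membranes from CHO-K1 cells stably expressing each human SRIF receptor subtype. Method adapted from Shimon et al. Ki is reported.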

[2] = biological target: T2, Somatostatin receptor type 5 (Homo sapiens, UniProt P35346); experiment: Agonist activity on human somatostatin receptor 5; type: functional
Method in brief: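 Confluent CHO-K1 cells expressing human sst₅ were washed in RPMI 1640 with 0.2% BSA at 37 °C, then preincubated 5 min with isobutylmethylxanthine. Cells were then incubated 20 min at 37 °C with forskolin plus increasing agonist concentrations.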

[3] = biological target: T3, Somatostatin receptor type 3 (Homo sapiens, UniProt P32745); experiment: Inhibitory constant on human somatostatin receptor type 3; method in brief: as §1
[4] = biological target: T4, Somatostatin receptor type 2 (Homo sapiens, UniProt P30874); experiment: (§2) Inhibitory constant on human Somatostatin receptor type 2; type: single protein; method in brief: as §1
[5] = biological target: Somatostatin receptor type 1 (Homo sapiens, UniProt P30872); experiment: Inhibitory constant on human Somatostatin receptor type 1; method in brief: as §1
[6] = biological target: T2, Somatostatin receptor type 5; experiment: Inhibitory constant on human somatostatin receptor 5; method in brief: as §1
[7] = biological target: T2, Somatostatin receptor type 5; experiment: Inhibitory constant on human Somatostatin receptor type 5; method in brief: as §1
[8] = biological target: T3, Somatostatin receptor type 3; experiment: Inhibitory constant on human Somatostatin receptor type 3; method in brief: as §1
[9] = biological target: T1, Somatostatin receptor type 4; experiment: Inhibitory constant on human Somatostatin receptor type 4; method in brief: as §1
[10] = biological target: T4, Somatostatin receptor type 2; experiment: as §2; method in brief: as §1

T3 sequence (P32745 whole entry): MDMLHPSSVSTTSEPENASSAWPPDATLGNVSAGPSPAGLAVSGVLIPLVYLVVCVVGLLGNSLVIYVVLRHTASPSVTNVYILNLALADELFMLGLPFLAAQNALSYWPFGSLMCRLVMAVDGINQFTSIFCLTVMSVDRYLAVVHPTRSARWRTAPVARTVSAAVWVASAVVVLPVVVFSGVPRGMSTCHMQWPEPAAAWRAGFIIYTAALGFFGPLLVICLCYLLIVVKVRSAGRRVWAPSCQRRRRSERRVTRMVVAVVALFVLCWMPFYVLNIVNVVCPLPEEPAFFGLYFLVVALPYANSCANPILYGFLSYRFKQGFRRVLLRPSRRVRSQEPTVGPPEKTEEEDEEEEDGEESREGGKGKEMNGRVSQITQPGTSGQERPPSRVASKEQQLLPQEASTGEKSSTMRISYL
T2 sequence (P35346 whole entry): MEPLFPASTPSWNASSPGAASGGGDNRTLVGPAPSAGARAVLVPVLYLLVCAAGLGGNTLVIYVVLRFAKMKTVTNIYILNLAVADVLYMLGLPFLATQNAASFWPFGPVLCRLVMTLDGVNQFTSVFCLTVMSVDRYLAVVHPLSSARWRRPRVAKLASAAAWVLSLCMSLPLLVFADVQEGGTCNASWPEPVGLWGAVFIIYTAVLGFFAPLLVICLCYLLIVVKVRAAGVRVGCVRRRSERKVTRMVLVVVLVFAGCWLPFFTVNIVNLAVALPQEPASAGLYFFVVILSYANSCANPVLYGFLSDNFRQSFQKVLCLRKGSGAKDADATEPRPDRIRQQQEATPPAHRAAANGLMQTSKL
Somatostatin receptor type 1, sequence (P30872 whole entry): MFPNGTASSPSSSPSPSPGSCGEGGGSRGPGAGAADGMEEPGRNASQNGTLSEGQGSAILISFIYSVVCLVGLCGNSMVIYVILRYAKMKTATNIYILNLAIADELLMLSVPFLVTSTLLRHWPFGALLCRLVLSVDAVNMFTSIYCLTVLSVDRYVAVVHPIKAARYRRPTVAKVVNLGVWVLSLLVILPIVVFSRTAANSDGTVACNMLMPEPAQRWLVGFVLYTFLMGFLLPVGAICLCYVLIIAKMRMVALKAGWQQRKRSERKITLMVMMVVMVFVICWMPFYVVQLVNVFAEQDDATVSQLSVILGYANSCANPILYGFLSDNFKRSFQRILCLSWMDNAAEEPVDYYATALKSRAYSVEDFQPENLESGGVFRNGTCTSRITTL
T4 sequence (P30874 whole entry): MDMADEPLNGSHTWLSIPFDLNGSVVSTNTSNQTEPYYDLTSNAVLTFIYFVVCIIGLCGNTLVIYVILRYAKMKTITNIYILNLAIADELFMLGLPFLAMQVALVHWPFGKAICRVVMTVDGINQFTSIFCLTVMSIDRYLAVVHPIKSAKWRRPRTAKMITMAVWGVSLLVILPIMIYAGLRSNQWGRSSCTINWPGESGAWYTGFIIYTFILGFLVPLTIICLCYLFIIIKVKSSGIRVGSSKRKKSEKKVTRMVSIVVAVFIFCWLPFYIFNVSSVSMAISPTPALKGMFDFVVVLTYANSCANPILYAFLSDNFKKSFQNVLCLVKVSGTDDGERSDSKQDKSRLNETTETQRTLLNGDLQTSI
T1 sequence (P31391 whole entry): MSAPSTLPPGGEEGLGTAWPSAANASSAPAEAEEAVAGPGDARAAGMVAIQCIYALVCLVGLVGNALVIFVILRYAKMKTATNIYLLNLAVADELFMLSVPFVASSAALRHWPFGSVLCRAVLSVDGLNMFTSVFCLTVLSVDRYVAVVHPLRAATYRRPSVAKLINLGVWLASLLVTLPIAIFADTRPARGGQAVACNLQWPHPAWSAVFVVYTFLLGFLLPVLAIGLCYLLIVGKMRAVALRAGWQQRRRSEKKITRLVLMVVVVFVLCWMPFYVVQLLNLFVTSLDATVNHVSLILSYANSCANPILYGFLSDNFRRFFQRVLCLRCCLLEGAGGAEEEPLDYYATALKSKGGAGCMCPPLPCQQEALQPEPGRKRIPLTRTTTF

Row | pKi [1] | pEC50 [2] | pKi [3] | pKi [4] | pKi [5] | pKi [6] | pKi [7] | pKi [8] | pKi [9] | pKi [10] | SMILES
1 | < 5.00 | – | 5.60 | 5.10 | 5.47 | 6.37 | – | – | – | – | NCCCc1nc(-c2cccc([N+](=O)[O-])c2)cn2cc(-c3ccccc3)nc12
2 | < 5.00 | – | 5.51 | 5.22 | 5.48 | 6.10 | – | – | – | – | NCCCc1nc(-c2c[nH]c3ccccc23)cn2cc(-c3ccccc3)nc12
3 | < 5.30 | – | < 5.30 | < 5.30 | < 5.30 | < 5.30 | – | – | – | – | NCCCc1nc(-c2ccccc2)cn2cc(-c3ccccc3)nc12
4 | 5.14 | – | 5.77 | 5.68 | 5.54 | 6.22 | – | – | – | – | NCCCc1nc(-c2csc3ccccc23)cn2cc(-c3ccccc3)nc12

Further lines, the molecule ahead of its results:

Row | SMILES | pKi [1] | pEC50 [2] | pKi [3] | pKi [4] | pKi [5] | pKi [6] | pKi [7] | pKi [8] | pKi [9] | pKi [10]
5 | CC(C)(C(=O)NC1CCCCC1)c1cn2cc(-c3csc4ccccc34)nc(CCCN)c2n1 | < 5.00 | 5.80 | 5.43 | 5.02 | 5.01 | 6.44 | – | – | – | –
6 | CCCCNC(=O)C(C)(C)c1cn2cc(-c3csc4ccccc34)nc(CCCN)c2n1 | < 5.00 | – | 5.05 | < 5.00 | < 5.00 | 6.27 | – | – | – | –
7 | CC(C)(C(=O)NCCc1c[nH]c2ccccc12)c1cn2cc(-c3csc4ccccc34)nc(CCCN)c2n1 | < 5.00 | – | 5.00 | 5.49 | 5.40 | 5.64 | – | – | – | –
8 | CC(C)(C(=O)NCCc1c[nH]c2ccccc12)c1cn2cc(Cc3ccccc3)nc(CCCN)c2n1 | 5.14 | – | 5.92 | 5.07 | 5.34 | 5.92 | – | – | – | –
9 | CC(C)(C(=O)NCCN)c1cn2c(n1)C(Cc1c[nH]c3ccccc13)N=C(Cc1ccccc1)C2 (stereo unspecified) | – | – | – | – | < 5.00 | – | < 6.00 | < 5.00 | < 5.00 | < 5.00
10 | c1ccc(Cc2nc(-c3ccccc3)cn3cc(-c4ccccc4)nc23)cc1 | – | – | – | – | < 5.30 | – | < 5.30 | < 5.30 | < 5.30 | < 5.30
